Assay results from ChEMBL document CHEMBL1671684, “In vitro resistance profile of the hepatitis C virus NS3/4A protease inhibitor TMC435” (Antimicrob Agents Chemother, 2010).
The source made the active and inactive calls. No cut-off for these calls is given here.

How the values were obtained:
[1] = system: Hepatitis C virus; assay: Antiviral activity against Hepatitis C virus subtype 1b expressing NS3 V36L mutant infected in HuH7 cells after 48 hrs by luciferase reporter assay; type: functional, organism-based, Hepacivirus hominis; conditions: genotype 1b, Huh-7, 48 h
Summary of the method: (§1)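 Genotype 1b con1 subgenomic bicistronic replicon (clone ET) with luciferase reporter and adaptive mutations E1202G, T1280I, K1846T, carrying site-directed NS3 single or double mutations. 10 μg wild-type or mutant replicon RNA electroporated into Huh7-lunet cells, seeded 4,000 cells/well over a nine-point inhibitor dilution series, 48 h at 37°C, 5% CO2, then luminescence read. EC50 taken as median of individual experiments; fold change relative to parental replicon EC50.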

[2] = system: Hepatitis C virus; assay: Antiviral activity against Hepatitis C virus subtype 1b expressing NS3 A156S mutant infected in HuH7 cells after 48 hrs by luciferase reporter assay; type: functional, organism-based, Hepacivirus hominis; conditions: genotype 1b, Huh-7, 48 h; summary of the method: as §1
[3] = system: Hepatitis C virus; assay: Ratio of EC50 for Hepatitis C virus subtype 1b expressing NS3 R155M mutant to EC50 for Hepatitis C virus subtype 1b expressing WT NS3 infected in HuH7 cells after 48 hrs by luciferase reporter assay; type: functional, Hepacivirus hominis, genotype 1b, Huh-7
Summary of the method: (§2)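 Transient replicon assay: site-directed single or multiple NS3 mutations engineered into genotype 1b (con1, clone ET) subgenomic bicistronic replicon with luciferase reporter and adaptive mutations E1202G, T1280I, K1846T. Huh7-lunet cells electroporated with 10 μg wild-type or mutant replicon RNA, seeded 4,000 cells/well with nine-point inhibitor dilution; 48 h, 37°C, 5% CO2; luminescence read-out. EC50 as median of individual experiments; fold change versus parental replicon EC50.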

[4] = system: Hepatitis C virus; assay: Ratio of EC50 for Hepatitis C virus subtype 1b expressing NS3 R155Q mutant to EC50 for Hepatitis C virus subtype 1b expressing WT NS3 infected in HuH7 cells after 48 hrs by luciferase reporter assay; type: functional, Hepacivirus hominis, genotype 1b, Huh-7; summary of the method: as §2
[5] = system: Hepatitis C virus; assay: Antiviral activity against Hepatitis C virus subtype 1b expressing NS3 R155M mutant infected in HuH7 cells after 48 hrs by luciferase reporter assay; type: functional, organism-based, Hepacivirus hominis; conditions: genotype 1b, Huh-7, 48 h; summary of the method: as §1
[6] = system: Hepatitis C virus; assay: Ratio of EC50 for Hepatitis C virus subtype 1b expressing NS3 Q80G mutant to EC50 for Hepatitis C virus subtype 1b expressing WT NS3 infected in HuH7 cells after 48 hrs by luciferase reporter assay; type: functional, Hepacivirus hominis, genotype 1b, Huh-7; summary of the method: as §2
[7] = system: Hepatitis C virus; assay: Antiviral activity against Hepatitis C virus subtype 1b expressing NS3 D168H mutant infected in HuH7 cells after 48 hrs by luciferase reporter assay; type: functional, organism-based, Hepacivirus hominis; conditions: genotype 1b, Huh-7, 48 h; summary of the method: as §1
[8] = system: Hepatitis C virus; assay: Antiviral activity against Hepatitis C virus subtype 1b expressing WT NS3 infected in HuH7 cells after 48 hrs by luciferase reporter assay; type: functional, organism-based, Hepacivirus hominis; conditions: genotype 1b, Huh-7, 48 h
Summary of the method: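 Huh7-lunet cells were electroporated with 10 μg wild-type genotype 1b subgenomic replicon RNA (clone ET; luciferase reporter; E1202G, T1280I, K1846T). They were seeded at 4,000 cells/well over a nine-point compound dilution series. After 48 h at 37°C, 5% CO2, luciferase reagent was added 1:1, followed by 10–20 min in the dark and a luminescence read. EC50 is the median of individual-experiment EC50s.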

[9] = system: Hepatitis C virus; assay: Ratio of EC50 for Hepatitis C virus subtype 1b expressing NS3 D168E mutant to EC50 for Hepatitis C virus subtype 1b expressing WT NS3 infected in HuH7 cells after 48 hrs by luciferase reporter assay; type: functional, Hepacivirus hominis, genotype 1b, Huh-7; summary of the method: as §2
[10] = system: Hepatitis C virus; assay: Antiviral activity against Hepatitis C virus subtype 1b expressing NS3 R155I mutant infected in HuH7 cells after 48 hrs by luciferase reporter assay; type: functional, organism-based, Hepacivirus hominis; conditions: genotype 1b, Huh-7, 48 h; summary of the method: as §1
[11] = Inhibition of Hepatitis C virus subtype 2a NS3/4A protease
[12] = system: Hepatitis C virus; assay: Antiviral activity against Hepatitis C virus subtype 1b expressing NS3 V170A mutant infected in HuH7 cells after 48 hrs by luciferase reporter assay; type: functional, organism-based, Hepacivirus hominis; conditions: genotype 1b, Huh-7, 48 h; summary of the method: as §1
[13] = system: Hepatitis C virus; assay: Antiviral activity against Hepatitis C virus subtype 2a JFH1 infected in HuH7.5 cells assessed as reduction in cellular viral RNA levels normalized to RPL13A RNA levels at 500 nM after 3 days by TaqMan RT-PCR; type: functional, organism-based; conditions: Hepacivirus hominis
[14] = Inhibition of Hepatitis C virus subtype 6a NS3/4A protease
[15] = system: Hepatitis C virus; assay: Ratio of EC50 for Hepatitis C virus subtype 1b expressing NS3 Q80L mutant to EC50 for Hepatitis C virus subtype 1b expressing WT NS3 infected in HuH7 cells after 48 hrs by luciferase reporter assay; type: functional, Hepacivirus hominis, genotype 1b, Huh-7; summary of the method: as §2
[16] = system: Hepatitis C virus; assay: Antiviral activity against Hepatitis C virus subtype 2a JFH1 infected in HuH7.5 cells assessed as decline in viral RNA replication at 500 nM after 14 passages by TaqMan RT-PCR; type: functional, organism-based; conditions: Hepacivirus hominis
Summary of the method: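 Huh7.5 cells electroporated with JFH-1wt RNA (genotype 2a, no reporter) in Cytomix with 2 mM ATP and 5 mM glutathione, then 500,000 cells seeded. From day 3, cells passaged with inhibitor at 500 nM or vehicle. HCV RNA quantified at each passage by TaqMan real-time RT-PCR, normalised to host RPL13A RNA by comparative CT. Day-3 level set as 100%.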

[17] = system: Hepatitis C virus; assay: Inhibition of Hepatitis C virus subtype 1b NS3/4A protease
[18] = system: Hepatitis C virus; assay: Antiviral activity against Hepatitis C virus subtype 2a JFH1 infected in HuH7.5 cells assessed as viral RNA replication after initial decline at 500 nM after 3 days by TaqMan RT-PCR; type: functional, organism-based; conditions: Hepacivirus hominis
[19] = system: Hepatitis C virus; assay: Antiviral activity against Hepatitis C virus subtype 1b expressing NS3 Q41R mutant infected in HuH7 cells after 48 hrs by luciferase reporter assay; type: functional, organism-based, Hepacivirus hominis; conditions: genotype 1b, Huh-7, 48 h; summary of the method: as §1
[20] = system: Hepatitis C virus; assay: Antiviral activity against Hepatitis C virus subtype 1a infected in human assessed as suppression of viral RNA level at 200 mg administered SID for 5 days measured after 3 days last postdose; type: functional, organism-based; conditions: Hepacivirus hominis
[21] = system: Hepatitis C virus; assay: Antiviral activity against Hepatitis C virus subtype 1b expressing NS3 D168V mutant infected in HuH7 cells after 48 hrs by luciferase reporter assay; type: functional, organism-based, Hepacivirus hominis; conditions: genotype 1b, Huh-7, 48 h; summary of the method: as §1
[22] = system: Hepatitis C virus; assay: Antiviral activity against Hepatitis C virus infected in HuH7 cells assessed as cell viability at 25 times EC50 after 2 to 3 weeks by neutral red assay in presence of 1,000 ug/ml G418; type: functional, organism-based; conditions: Hepacivirus hominis; Huh-7
Summary of the method: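 Huh7-Luc genotype 1b (con1, clone ET) replicon cells, 20,000 per 10-cm dish in DMEM with 1,000 μg/ml G418. Cells got one inhibitor or a two-inhibitor combination, dosed as multiples of each inhibitor's EC50 from a genotype 1b luciferase replicon assay. Held at 37°C, 5% CO2, with medium plus compound refreshed twice weekly. After 2–3 weeks, surviving colonies were stained with neutral red and counted. Three independent experiments.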

[23] = Inhibition of Hepatitis C virus subtype 3a NS3/4A protease
[24] = system: Hepatitis C virus; assay: Antiviral activity against Hepatitis C virus subtype 2a JFH1 infected in HuH7.5 cells assessed as occurrence of the viral-induced CPE at 4000 nM after 3 days by luciferase reporter assay; type: functional, organism-based; conditions: Hepacivirus hominis
[25] = Inhibition of Hepatitis C virus subtype 5a NS3/4A protease
[26] = system: Hepatitis C virus; assay: Antiviral activity against Hepatitis C virus subtype 1b expressing NS3 Q80L mutant infected in HuH7 cells after 48 hrs by luciferase reporter assay; type: functional, organism-based, Hepacivirus hominis; conditions: genotype 1b, Huh-7, 48 h; summary of the method: as §1
[27] = system: Hepatitis C virus; assay: Ratio of EC50 for Hepatitis C virus subtype 1b expressing NS3 Q41R mutant to EC50 for Hepatitis C virus subtype 1b expressing WT NS3 infected in HuH7 cells after 48 hrs by luciferase reporter assay; type: functional, Hepacivirus hominis, genotype 1b, Huh-7; summary of the method: as §2

SMILES | EC50 [1] | EC50 [2] | Ratio EC50 [3] | Ratio EC50 [4] | EC50 [5] | Ratio EC50 [6] | EC50 [7] | EC50 [8] | Ratio EC50 [9] | EC50 [10] | EC50 [12] | Ratio EC50 [15] | EC50 [19] | EC50 [21] | EC50 [26] | Ratio EC50 [27] | further results
CCC[C@H](NC(=O)[C@@H]1[C@H]2CCC[C@H]2CN1C(=O)[C@@H](NC(=O)[C@@H](NC(=O)c1cnccn1)C1CCCCC1)C(C)(C)C)C(=O)C(=O)NC1CC1 [TELAPREVIR] | 300 nM | 3110 nM | 14 | 2.5 | 4110 nM | 1.2 | 102 nM | 150 nM | 0.6 | – | – | – | – | – | – | – | –
COc1ccc2c(O[C@@H]3C[C@H]4C(=O)N[C@]5(C(=O)NS(=O)(=O)C6CC6)C[C@H]5/C=C\CCCCN(C)C(=O)[C@@H]4C3)cc(-c3nc(C(C)C)cs3)nc2c1C [SIMEPREVIR] | 18 nM | 3 nM | 0.4 | 1.6 | 3.5 nM | 1.8 | 5660 nM | 11 nM | 40 | 6.6 nM | 22 nM | 2.1 | 18 nM | 17900 nM | 12 nM | 1.7 | IC50 [11]: < 13 nM; inhibition [13]: Active; IC50 [14]: < 13 nM; inhibition [16]: Active; Ki [17]: 0.5 nM; inhibition [18]: inactive; inhibition [20]: Active; inhibition [22]: inactive; IC50 [23]: 37 nM; inhibition [24]: Active; IC50 [25]: < 13 nM
CC(C)(C)NC(=O)N[C@H](C(=O)N1C[C@H]2[C@@H]([C@H]1C(=O)NC(CC1CCC1)C(=O)C(N)=O)C2(C)C)C(C)(C)C (some centres undefined) [BOCEPREVIR] | 110 nM | 525 nM | 5.7 | 1.4 | 792 nM | 1.2 | 73 nM | 148 nM | 0.8 | 5340 nM | 1550 nM | 0.9 | – | 83 nM | 133 nM | – | –
COc1ccc2c(O[C@@H]3C[C@H]4C(=O)N[C@]5(C(=O)O)C[C@H]5/C=C\CCCCC[C@H](NC(=O)OC5CCCC5)C(=O)N4C3)cc(-c3csc(NC(C)C)n3)nc2c1 [CILUPREVIR] | 1.4 nM | 1.7 nM | 68 | 242 | 84 nM | 4.9 | 215 nM | 0.8 nM | 65 | 29 nM | – | 1.2 | 2.3 nM | 1810 nM | – | 2.8 | –
